Measurements taken from ChEMBL document CHEMBL5236592, “Induction of Ferroptosis in Glioblastoma and Ovarian Cancers by a New Pyrrole Tubulin Assembly Inhibitor” (J Med Chem, 2022).

Target: Tubulin (Homo sapiens) (UniProt P68371+Q9H4B7+P0DPH7+P68366+Q13509+Q71U36+P04350+Q3ZCM7+P07437+P68363+Q9BQE3+Q6PEY2+Q13885+Q9BVA1+Q9BUF5)
Assay: Inhibition of [3H]colchicine binding to tubulin (unknown origin) at 1 uM incubated for 10 mins relative to control
Type: protein-complex assay
Outline: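 Tubulin at 1.0 μM mixed with 5.0 μM [3H]colchicine and inhibitor at 1.0 μM, incubated 10 min at 37 °C.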

Structure (SMILES) | inhibition [%]
COc1cc(C(=O)c2cn(-c3ccccn3)cc2-c2ccccc2)cc(OC)c1OC | 69
COc1cc(C(=O)c2cn(-c3ccccn3)cc2-c2ccco2)cc(OC)c1OC | 66
